Source: PubChem (several laboratories)
PLK1 kinase inh – human PLK1 kinase inhibitors, primary screen, biochemical, TR-FRET; Serine/threonine-protein kinase PLK1 (Homo sapiens), P53350; 97,000 compounds, 0.53% hits; AID 619, 2007; recombinant PLK1 kinase, TR-FRET peptide phosphorylation; inhibition, % at 10 µM;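 active = inhibition of 50% or more in the single-concentration screen; inactive = inhibition below 50%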
FAK inh – FAK kinase inhibitors, primary screen, biochemical; inhibition, %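 (tested at 7 µM)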; Focal adhesion kinase 1 (Homo sapiens), Q05397; 97,000 compounds, 0.84% hits; biochemical FAK kinase activity assay; in the data active = inhibition above about 19%
PLK1 PBD inh – Plk1 polo box domain binding inhibitors, primary screen, biochemical, fluorescence polarization | AID 693, 2007 | Plk1 PBD phosphopeptide binding | 97,000 compounds, 0.13% hits | inhibition, %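 (tested at about 20 µM)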 | Serine/threonine-protein kinase PLK1 (Homo sapiens), P53350; in the data active = inhibition above about 34%, passing the limit was not always enough
EphB4 antag – EphB4-ephrin-B2 interaction antagonists, primary screen, biochemical, TNYL-RAW peptide probe, fluorescence polarization; EphB4 LBD / TNYL-RAW-Alexa532 peptide; inhibition, % at 7 µM; 97,000 compounds, 0.15% hits; Ephrin type-B receptor 4 (Homo sapiens), P54760;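 active = inhibition above the screen-wide mean inhibition plus 3 SD, cut at about 15% in these data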
Cav32 inh – Cav3.2 calcium influx blockers – cell-based, Fluo-4 calcium fluorescence, FDSS, MLSMR library, primary screen | Voltage-dependent T-type calcium channel subunit alpha-1H (Homo sapiens), O95180 | Cav3.2-expressing cells; active compounds read low | B-score at 10 µM | 100,000 compounds, 4% hits | AID 449739, 2010;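 active = single-dose well whose peak fluorescence ratio is a statistical outlier from its plate by either plate-standardised score or position-corrected B-score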
Rev-RRE block – HIV-1 Rev-RRE binding inhibitors, primary screen, biochemical, FRET, protein-RNA interaction | inhibition, % at 8 µM | Rev peptide-RRE RNA binding | 97,000 compounds, 0.79% hits | AID 704, 2007;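 active = inhibition above the screen-wide mean plus 3 SD, cut at about 35% in these data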
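Test system: labelled RRE RNA duplex and labelled Rev peptide. Times: 5 min compound–RNA preincubation, then 15 min with peptide, 25 °C. Doses: single-dose 8 µM. Measured by: FRET, excitation 480 nm, emission 540 nm donor and 671 nm acceptor. Measure: % inhibition of FRET ratio versus controls.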
Hits are given with their value; . = inactive; / = not tested or not shown; [ ] = remark or other dose. Rows were chosen to be rich in hits. Some 5.3% of all compounds tested hit in one or more screens of this group.

SMILES | PLK1 kinase inh | FAK inh | PLK1 PBD inh | EphB4 antag | Cav32 inh | Rev-RRE block
O=C(Cc1cccc2ccccc12)N/N=C/c1ccc(F)cc1 | . | . | . | . | -4 | .
Cc1cccc(/C=N\NC(=O)c2sccc2-n2cccc2)c1 | . | . | . | . | -4.1 | .
O=C(CN1CCOCC1)Nc1ncc(Cc2cccc3ccccc23)s1 | . | . | . | . | . | .
COc1cc2c3nnc(-c4ccc(F)cc4)c-3cn(Cc3ccc(C)cc3)c2cc1OC | . | . | . | . | -5.8 | .
CN(NS(=O)(=O)c1ccccc1)c1nc2ccccc2nc1C(F)(F)F | . | . | . | . | -4.2 | .
COCCCNC(=O)CCc1nc2cccnc2n1Cc1ccccc1 | . | . | . | . | . | .
CCOC(=O)c1cc(C)n(CCc2ccccc2)c1C | . | . | . | . | -3.8 | .
Fc1ccc(Sc2cc(Cl)c(-c3ccccc3)nn2)cc1 | . | . | . | 20 | . | .
CCC(=O)n1nc(-c2ccccc2)nc1SCC(=O)Nc1ccc(C)cc1 | . | . | . | . | / | .
CC1Cc2nc(SCC(=O)NCc3ccccc3)n(Cc3ccccc3)c(=O)c2S1 (centres undefined) | . | . | . | . | . | .
COC(=O)C1(Cc2ccc(O)cc2)OC(=O)C(O)=C1c1ccc(O)cc1 (centres undefined) | / | / | / | / | . | /
O=C1c2cccc(Cl)c2C(=O)c2c1cccc2N1CCCC1 | . | . | . | . | . | .
Cc1cccc(-n2nnnc2SCc2csc(-c3ccccc3)n2)c1 | . | . | . | . | -3.3 | .
Cc1ccc2nc(N/N=C/c3ccccc3C#N)nc(-c3ccccc3)c2c1 | . | . | . | . | . | .
O=C(NCC1CCCC(CNC(=O)N2CCc3ccccc32)C1)N1CCc2ccccc21 (centres undefined) | . | . | . | . | -5 | .
CCC(C(=O)NCc1ccco1)N(C(=O)CNS(=O)(=O)c1ccc(C)cc1)c1ccccc1OC (centres undefined) | . | . | . | . | -3.5 | .
CCCCNC(=O)Cc1cc(=O)[nH]c(=O)[nH]1 | / | / | / | / | . | /
C#Cc1ccc([C@@H]2C=C(C(=O)NCc3nc4ccccc4[nH]3)O[C@H](OCC)[C@H]2CCCO)cc1 | / | / | / | / | . | /
COc1ccc(CNCCC(c2ccc(OC(C)C)cc2)C(C)C)cc1OC (centres undefined) | . | . | . | . | -3.67 | .
Cc1ccccc1-n1c(SC/C(O)=C(\C#N)c2nc3ccccc3[nH]2)nnc1-c1ccncc1 | / | / | / | / | . | /
NNC(=O)CN1C(c2ccc(Cl)cc2)=Nc2ccc(Br)cc2C1c1ccccc1 (centres undefined) | . | . | . | . | -9.9 | .
O=C(CSCc1ccc(Cl)cc1)NCc1ccc2c(c1)OCO2 | . | . | . | . | -6.1 | .
COc1ccc(C(=O)/C=C/c2ccccc2C(F)(F)F)cc1 | . | . | . | . | . | .
FC(F)(F)c1cc(C(F)(F)F)c2ccc(Oc3ccccc3)nc2n1 | . | . | . | . | -4.7 | .
COc1ccc(C(=O)O/N=C/c2c(C(F)(F)F)nn(C)c2SCc2ccccc2Cl)cc1 | . | . | . | . | . | .
SMILES | PLK1 kinase inh | FAK inh | PLK1 PBD inh | EphB4 antag | Cav32 inh | Rev-RRE block
CC(C)=NOCc1ccc(-c2cn([C@@H]3COC[C@H]3O)nn2)cc1 | / | / | / | / | . | /
CCn1c(CCNC(=O)c2ccccc2Cl)n[nH]c1=S | . | . | . | . | . | .
CCOC(=O)/C=c1\s/c(=C\c2c(OCC)ccc3ccccc23)c(=O)n1CC(=O)NCC1CCCO1 (centres undefined) | . | . | . | . | -6.4 | .
CCOC(=O)c1ccc(Nc2ncnc3ccc(C)cc23)cc1 | . | . | . | . | . | .
CN1CCc2c(sc3c2c(=O)n(-c2ccccc2)c2n[nH]c(=S)n32)C1 | . | . | . | . | . | .
O=C1CN(C(=O)c2cc(Br)c(Br)s2)c2ccccc2N1 | . | . | . | . | -5.56 | .
CC[C@@H](C)[C@@H](C(=O)N1CCNCC1)n1cc(CCC(=O)O)nn1 | / | / | / | / | . | /
COc1ccc2[nH]c(=O)c(-c3nnn(-c4ccc(Cl)c(Cl)c4)n3)cc2c1 | / | / | / | / | . | /
COc1ccc(C(=O)/C=C/c2ccc(OC)cc2OC)c(O)c1 | / | / | / | / | . | /
CCOC(=O)c1sc(NC(=O)CSc2nc(-c3ccco3)cc(C(F)(F)F)n2)c(C(=O)OC)c1C | . | . | . | . | . | .
CC1CC(C)CN(C(=O)CSc2nnc(-c3ccc(Cl)s3)o2)C1 (centres undefined) | / | / | / | / | -3.4 | /
FC(F)(F)c1cc(Oc2ccccc2)nc(-c2ccccn2)n1 | . | . | . | . | . | .
Cc1ccc2oc(=O)n(Cc3ccccc3OC(C)C)c2c1 | . | . | . | . | -6 | .
Cc1ccccc1NC(=S)NC(NC(=O)COc1ccccc1)C(Cl)(Cl)Cl (centres undefined) | . | . | . | . | . | .
C/C=C\C=C/C(=O)Nc1cccc(C2=NOC3(C2)C[C@H](C(N)=O)N(C(=O)c2ccc(OC)cc2)C3)c1 (some centres undefined) | / | / | / | / | . | /
COc1cc(/C=N/NC(=O)c2ccoc2C)cc(OC)c1OC | . | . | . | . | . | .
Clc1cccc(/C=N/Nc2ncnc3ccccc23)c1 | . | . | . | 85[fluorescence artefact?] | . | .
CC1(c2nnc(Cc3ccccc3)o2)CC(c2cccc(Cl)c2)=NO1 (centres undefined) | / | / | / | / | . | /
Cc1ccc(S(=O)(=O)n2ccc(-c3cccc(OCc4c(F)cccc4Cl)c3)n2)cc1 | . | . | . | . | . | .
COc1cnn(-c2ccccc2)c(=O)c1SCc1ccc(Cl)cc1Cl | . | . | . | . | -4 | .
COc1ccc(N(C(=O)c2ccco2)C(C(=O)NC2CCCC2)c2ccc(N(C)C)cc2)cc1 (centres undefined) | . | . | . | . | -3.5 | .
Cc1ccc(C(C(=O)NC2CCCC2)N(C(=O)CCC(=O)Nc2cc(C)on2)c2ccccc2)cc1 (centres undefined) | . | . | . | . | . | .
O=C1CCCc2c1[nH]c1ccccc21 | . | . | . | 16.5 | . | .
Cc1cc(NC(=O)CSc2nnc(-c3ccco3)n2Cc2ccccc2)no1 | . | . | . | . | . | .
CCCN1CCN(CCCNC(=O)CCNC(=O)Cn2ccc3ccccc3c2=O)CC1 | . | . | . | . | . | .
COc1ccccc1CC(=O)N1CCN(c2cccc(C(F)(F)F)c2)CC1 | . | . | . | . | -4.8 | .
